Results as given in ChEMBL document CHEMBL3865824, “New (E)-1-alkyl-1H-benzo[d]imidazol-2-yl)methylene)indolin-2-ones: Synthesis, in vitro cytotoxicity evaluation and apoptosis inducing studies” (Eur J Med Chem, 2016).
Activity calls are given as the source filed them. The calls are words filed in the database; no cut-off is given here.

Key:
[1] = Cytotoxicity against human MDA-MB-231 cells assessed as reduction in cell viability after 48 hrs by MTT assay; format: functional, cell-based; conditions: MDA-MB-231, 48 h
Method in brief: (§1)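 Cells grown in DMEM or MEM with 10% FBS at 37 °C, 5% CO2. Seeded at 1×10^4 cells/well, incubated 48 h, then exposed to compound for 48 h with vehicle control. MTT (5 mg/mL stock) added for 4 h; formazan dissolved in DMSO, absorbance read at 570 nm. Preliminary screen at 50 µM. Compounds giving >50% inhibition were tested for dose-response curves; IC50 derived by linear regression of % inhibition versus concentration. Mean of three independent experiments in triplicate.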

[2] = Cytotoxicity against human MCF7 cells assessed as reduction in cell viability after 48 hrs by MTT assay; format: functional, cell-based; conditions: MCF7, 48 h; method in brief: as §1
[3] = Cytotoxicity against human MCF10A cells assessed as reduction in cell viability after 48 hrs by MTT assay; format: toxicity, cell-based, MCF-10A; method in brief: as §1
[4] = Selectivity ratio of IC50 for human MCF10A cells to IC50 for […] cells; format: ADME, cell-based, MCF-10A; conditions: MCF10A cells versus 4TI cells, read-out: Ratio IC50
[5] = Selectivity ratio of IC50 for human MCF10A cells to IC50 for human MDA-MB-231 cells; format: ADME, cell-based, MCF-10A; conditions: MCF10A cells versus MDA-MB-231 cells, read-out: Ratio IC50
[6] = tested on: MDA-MB-231; assay: Inhibition of F-actin polymerization in human MDA-MB-231 cells assessed as disruption of stress fibres at 1 to 4 uM after 12 hrs by rhodamine-phalloidin/hoechst […]-dual staining based confocal microscopic analysis; format: cell-based
Method in brief: (§2)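 MDA-MB-231 cells (1×10^6/well) were grown on coverslips for 24 h, then exposed 12 h to 1, 2 and 4 μM. After a PBS wash and fixation in 4% paraformaldehyde, F-actin was stained with rhodamine-phalloidin and nuclei with Hoechst […]. Slides were mounted in anti-fade reagent and imaged by confocal microscopy (20× objective).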

[7] = tested on: MDA-MB-231; assay: Inhibition of F-actin polymerization in human MDA-MB-231 cells assessed as decrease in protein extension at 1 to 4 uM after 12 hrs by rhodamine-phalloidin/hoechst […]-dual staining based confocal microscopic analysis; format: cell-based; method in brief: as §2
[8] = Cell cycle arrest in human MDA-MB-231 cells assessed as accumulation at S phase at 1 uM after 24 hrs by propidium iodide staining based FACS analysis (reference value: 24.6 %); format: functional
Method in brief: (§3)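 MDA-MB-231 at 1×10^6 cells/well treated with 1, 2 or 4 µM for 24 h, with a DMSO control. Cells harvested by trypsin, washed with PBS and fixed in 70% ethanol for 30 min at 4 °C. Stained 15 min at room temperature in the dark with PI buffer containing Triton X and DNase-free RNase A. Analysed by flow cytometry; G0/G1, S and G2/M fractions quantified.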

[9] = Cell cycle arrest in human MDA-MB-231 cells assessed as accumulation at S phase at 2 uM after 24 hrs by propidium iodide staining based FACS analysis (reference value: 24.6 %); format: functional; method in brief: as §3
[10] = Cell cycle arrest in human MDA-MB-231 cells assessed as accumulation at G0/G1 phase at 2 uM after 24 hrs by propidium iodide staining based FACS analysis (reference value: 50.4 %); format: functional; method in brief: as §3
[11] = Cell cycle arrest in human MDA-MB-231 cells assessed as accumulation at S phase at 4 uM after 24 hrs by propidium iodide staining based FACS analysis (reference value: 24.6 %); format: functional; method in brief: as §3
[12] = tested on: MDA-MB-231; assay: Induction of apoptosis in human MDA-MB-231 cells assessed as cell wall deformation at 1 to 4 uM after 24 hrs by phase contrast microscopic analysis; format: functional, cell-based
Method in brief: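 MDA-MB-231 treated at 1, 2 or 4 µM for 24 h. Morphology examined and photographed by phase contrast microscopy against untreated control cells.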

[13] = tested on: MDA-MB-231; assay: Induction of apoptosis in human MDA-MB-231 cells assessed as formation of condensed nuclei at 1 to 4 uM after 24 hrs by DAPI dye-based fluorescent microscopic analysis; format: functional, cell-based
Method in brief: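 MDA-MB-231 grown at 1×10^6 cells/well in 6-well plates and treated at 1.0, 2.0 or 4.0 µM for 24 h, with untreated controls. Cells washed twice with PBS, fixed in 4% paraformaldehyde and stained with 10 µg/mL DAPI. Nuclei examined by fluorescence microscopy (excitation 359 nm, emission 461 nm) at 200×.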

[14] = tested on: MDA-MB-231; assay: Induction of apoptosis in human MDA-MB-231 cells assessed as loss of mitochondrial membrane potential at 1 uM after 24 hrs by rhodamine-123 -based spectrofluorometric analysis relative to control; format: functional
Method in brief: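 MDA-MB-231 cells were plated at 5×10^5 cells/mL in 6-well plates, left to adhere overnight, then treated 24 h at 1, 2 and 4 μM. Cells were trypsinized, washed in PBS and loaded with rhodamine-123 (10 μg/mL) in PBS for 30 min at room temperature. After two PBS washes, fluorescence was read by spectrofluorometer (ex 480/em 530 nm). Loss is expressed against control; three independent experiments in triplicate.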

[15] = tested on: MDA-MB-231; assay: Induction of apoptosis in human MDA-MB-231 cells assessed as increase in cleaved PARP expression after 24 hrs by Western blot analysis; format: functional, cell-based
Method in brief: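 MDA-MB-231 treated at 1, 2 or 4 µM for 24 h. Whole-cell extracts prepared in RIPA buffer. Blots probed with rabbit anti-caspase-3, anti-Bcl2 and anti-β-actin (1:1000) and anti-Bax (1:500), then HRP secondaries and ECL detection. Membranes stripped and reprobed. Bands quantified by densitometry as fold change versus control. Mean ± SEM, n=3.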

[16] = tested on: MDA-MB-231; assay: Induction of apoptosis in human MDA-MB-231 cells assessed as late apoptotic cells at 1 uM after 24 hrs by Annexin V-FITC/propidium iodide-staining based FACS analysis (reference value: 3.6 %); format: functional
[17] = tested on: MDA-MB-231; assay: Induction of apoptosis in human MDA-MB-231 cells assessed as necrotic cells at 1 uM after 24 hrs by Annexin V-FITC/propidium iodide-staining based FACS analysis (reference value: 2.8 %); format: functional
[18] = tested on: MDA-MB-231; assay: Induction of apoptosis in human MDA-MB-231 cells assessed as late apoptotic cells at 4 uM after 24 hrs by Annexin V-FITC/propidium iodide-staining based FACS analysis (reference value: 3.6 %); format: functional
[19] = tested on: MDA-MB-231; assay: Induction of apoptosis in human MDA-MB-231 cells assessed as necrotic cells at 4 uM after 24 hrs by Annexin V-FITC/propidium iodide-staining based FACS analysis (reference value: 2.8 %); format: functional
[20] = Cytotoxicity against human DU145 cells assessed as growth inhibition at 50 uM after 48 hrs by MTT assay relative to control; format: functional; conditions: DU-145, 48 h, read-out: GI; method in brief: as §1
[21] = Cytotoxicity against human MCF7 cells assessed as growth inhibition at 50 uM after 48 hrs by MTT assay relative to control; format: functional; conditions: MCF7, 48 h, read-out: GI; method in brief: as §1
[22] = Cell cycle arrest in human MDA-MB-231 cells assessed as accumulation at G2/M phase after 24 hrs by propidium iodide staining based FACS analysis; format: functional; conditions: in the assay text read “G0/G1” for “G2/M”; method in brief: as §3
[23] = Cell cycle arrest in human MDA-MB-231 cells assessed as after 24 hrs by propidium iodide staining based FACS analysis

CC(C)n1c(/C=C2/C(=O)Nc3ccc(Br)cc32)nc2ccccc21
IC50 [1]: 3.26 µM | IC50 [2]: 14.9 µM | IC50 at 48 h [3]: 56.9 µM | selectivity ratio [4]: 9.5 | selectivity ratio [5]: 17 | inhibition [6]: Active | inhibition [7]: Active | Activity [8]: 20.8% | Activity [9]: 17.7% | Activity [10]: 64.3% | Activity [11]: 11.3% | Activity [12]: Active | Activity [13]: Active | Activity [14]: 25.2% | Activity [15]: Dose-dependent effect | Activity [16]: 4.7% | Activity [17]: 3.4% | Activity [18]: 7.1% | Activity [19]: 4.2% | inhibition of growth at 50 µM [20]: > 50% | inhibition of growth at 50 µM [21]: > 50% | Activity [22]: Dose-dependent effect | Activity [23]: Dose-dependent effect
